Active and inactive are the calls of the source. The calls are words filed in the database; no cut-off is given here.
Experiments:
[1] = Antioxidant activity assessed as trolox equivalent of ABTS radical cation scavenging activity incubated for 24 hrs by UV-Vis spectrophotometric analysis; type: functional
[2] = target: Cholinesterase (Equus caballus) (UniProt P81908); test: Inhibition of equine serum BuChE at 20 uM using […] as substrate preincubated for 10 mins followed by substrate addition by Ellman's method relative to control
How it was run: (§1)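 Single-point screen at 20 μM in 0.1 M K/Na phosphate pH 7.5, 25 °C; 0.02 unit/mL enzyme, 1 mM ATCh (AChE) or BTCh (BChE), 0.33 mM DTNB; 2% DMSO final; 10 min preincubation then substrate; activity relative to inhibitor-free control; three separate experiments.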

Liver carboxylesterase [3] = target: T1, Liver carboxylesterase (Sus scrofa, UniProt Q29550); test: Inhibition of porcine liver carboxylesterase using 4-NPA as substrate preincubated for 10 mins followed by substrate addition by spectrophotometric analysis; type: tissue-based
T1 sequence (Q29550 whole entry): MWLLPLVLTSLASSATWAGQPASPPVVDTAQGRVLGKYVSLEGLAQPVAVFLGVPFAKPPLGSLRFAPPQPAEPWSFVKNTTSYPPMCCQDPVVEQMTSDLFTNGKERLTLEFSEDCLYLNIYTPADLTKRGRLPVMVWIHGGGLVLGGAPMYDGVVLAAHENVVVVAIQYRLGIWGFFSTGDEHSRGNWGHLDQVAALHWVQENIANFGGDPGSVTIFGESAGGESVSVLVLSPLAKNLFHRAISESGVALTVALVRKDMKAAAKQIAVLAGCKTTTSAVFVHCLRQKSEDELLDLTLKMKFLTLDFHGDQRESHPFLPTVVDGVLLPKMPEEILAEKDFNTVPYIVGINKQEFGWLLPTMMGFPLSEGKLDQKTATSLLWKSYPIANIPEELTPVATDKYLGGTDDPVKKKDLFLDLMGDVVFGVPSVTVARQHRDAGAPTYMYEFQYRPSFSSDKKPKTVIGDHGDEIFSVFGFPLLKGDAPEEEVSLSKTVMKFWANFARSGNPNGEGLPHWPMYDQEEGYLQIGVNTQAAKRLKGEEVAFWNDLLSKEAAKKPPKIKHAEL
How it was run: (§2)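 Porcine liver CES, 0.02 unit/mL, in 0.1 M K/Na phosphate pH 8.0, 25 °C; compound in DMSO (2% v/v final) preincubated 10 min, then 1 mM 4-nitrophenyl acetate; 4-nitrophenol read at 405 nm, enzyme-free blanks. Screening at 20 μM in three separate experiments; IC50 from eight concentrations between 10^-12 and 10^-4 M, residual activity relative to inhibitor-free control.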

Acetylcholinesterase [4] = target: T2, Acetylcholinesterase (Homo sapiens, UniProt P22303); test: Inhibition of human erythrocyte AChE at 20 uM using acetylthiocholine iodide as substrate preincubated for 10 mins followed by substrate addition by Ellman's method relative to control; how it was run: as §1
[5] = Antioxidant activity assessed as decrease in ABTS radical cation scavenging activity incubated for 24 hrs by UV-Vis spectrophotometric analysis; type: functional
[6] = Cytotoxicity against human FetMSC cells assessed as reduction in cell viability after 72 hrs by MTT assay; type: cell-based
How it was run: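 Human fetal MSC (bone-marrow fibroblast-like, nonimmortalized; ≤10–15 passages) grown in F12/DMEM with 10% FBS, 3 mM L-glutamine, penicillin/streptomycin. Seeded at 6×10^3 cells/well; after 24 h, medium replaced with compound at 100, 250, 500 μM for 72 h; controls 0.1% DMSO. MTT 0.5 mg/ml for 4 h, formazan dissolved in DMSO, read at 570 nm; control = 100%.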

Acetylcholinesterase [7] = target: T2, Acetylcholinesterase; test: Inhibition of human erythrocyte AChE using acetylthiocholine iodide as substrate preincubated for 10 mins followed by substrate addition by Ellman's method
Cholinesterase = Cholinesterase (Equus caballus, UniProt P81908); test: Inhibition of equine serum BuChE using […] as substrate preincubated for 10 mins followed by substrate addition by Ellman's method
Liver carboxylesterase 1 = target: T3, Liver carboxylesterase 1 (Homo sapiens, UniProt P23141); test: Inhibition of human recombinant CES1 expressed in baculovirus infected BTI insect cells using 4-NPA as substrate by spectrophotometric analysis
T3 sequence (P23141 whole entry): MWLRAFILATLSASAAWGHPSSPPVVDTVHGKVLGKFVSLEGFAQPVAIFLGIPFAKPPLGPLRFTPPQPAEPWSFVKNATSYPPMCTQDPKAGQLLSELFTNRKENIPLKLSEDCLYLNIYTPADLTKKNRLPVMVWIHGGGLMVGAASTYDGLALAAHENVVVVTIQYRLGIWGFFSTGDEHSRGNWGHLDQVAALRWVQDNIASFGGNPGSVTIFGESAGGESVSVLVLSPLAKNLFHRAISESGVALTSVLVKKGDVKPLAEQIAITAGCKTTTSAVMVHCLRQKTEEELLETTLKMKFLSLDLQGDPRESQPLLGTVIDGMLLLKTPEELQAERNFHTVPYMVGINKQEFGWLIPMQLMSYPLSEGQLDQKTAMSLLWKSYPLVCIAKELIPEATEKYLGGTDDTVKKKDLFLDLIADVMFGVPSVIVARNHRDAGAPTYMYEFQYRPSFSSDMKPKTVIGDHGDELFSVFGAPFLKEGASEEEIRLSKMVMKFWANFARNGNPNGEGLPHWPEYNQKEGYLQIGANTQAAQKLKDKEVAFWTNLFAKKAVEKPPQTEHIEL
How it was run: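 Recombinant hCES1 (baculovirus/BTI insect cells), 0.02 unit/mL, in 0.1 M K/Na phosphate pH 7.4, 25 °C; compound (DMSO, 2% v/v final) preincubated 10 min, then 1 mM 4-nitrophenyl acetate added; 4-nitrophenol release read at 405 nm against enzyme-free blank. IC50 from eight concentrations (10^-12–10^-4 M) relative to inhibitor-free control.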

[8] = Acute toxicity in ip dosed CD-1 mouse observed for 14 days; type: organism-based; conditions: in vivo, time 14 day
How it was run: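 CD-1 mice given compound intraperitoneally in 2% (w/v) starch mucilage, three animals per dose group; lethality observed over 14 days; procedure based on OECD recommendations.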

Liver carboxylesterase [9] = target: T1, Liver carboxylesterase; test: Inhibition of porcine liver carboxylesterase at 20 uM using 4-NPA as substrate preincubated for 10 mins followed by substrate addition by spectrophotometric analysis relative to control; type: tissue-based; conditions: pig, probe 4-NPA; how it was run: as §2

Sequence of Cholinesterase (P81908 whole entry): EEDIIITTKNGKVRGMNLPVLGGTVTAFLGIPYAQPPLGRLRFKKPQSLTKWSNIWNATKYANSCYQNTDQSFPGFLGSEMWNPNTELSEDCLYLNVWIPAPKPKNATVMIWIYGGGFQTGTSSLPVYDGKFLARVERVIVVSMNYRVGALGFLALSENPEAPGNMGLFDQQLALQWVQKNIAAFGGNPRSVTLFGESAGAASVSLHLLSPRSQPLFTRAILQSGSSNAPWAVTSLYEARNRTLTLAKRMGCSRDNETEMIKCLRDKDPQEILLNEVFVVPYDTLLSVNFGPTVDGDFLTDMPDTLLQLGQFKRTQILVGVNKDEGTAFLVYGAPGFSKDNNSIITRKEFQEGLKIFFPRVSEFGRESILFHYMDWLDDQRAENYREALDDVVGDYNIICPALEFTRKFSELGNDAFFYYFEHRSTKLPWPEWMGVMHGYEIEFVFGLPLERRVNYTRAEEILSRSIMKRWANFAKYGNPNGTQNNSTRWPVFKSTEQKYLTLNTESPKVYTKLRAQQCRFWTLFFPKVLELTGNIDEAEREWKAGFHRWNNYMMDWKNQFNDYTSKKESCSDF
Sequence of Cholinesterase (Equus caballus) (P81908 whole entry): as above
T2 sequence (P22303 whole entry): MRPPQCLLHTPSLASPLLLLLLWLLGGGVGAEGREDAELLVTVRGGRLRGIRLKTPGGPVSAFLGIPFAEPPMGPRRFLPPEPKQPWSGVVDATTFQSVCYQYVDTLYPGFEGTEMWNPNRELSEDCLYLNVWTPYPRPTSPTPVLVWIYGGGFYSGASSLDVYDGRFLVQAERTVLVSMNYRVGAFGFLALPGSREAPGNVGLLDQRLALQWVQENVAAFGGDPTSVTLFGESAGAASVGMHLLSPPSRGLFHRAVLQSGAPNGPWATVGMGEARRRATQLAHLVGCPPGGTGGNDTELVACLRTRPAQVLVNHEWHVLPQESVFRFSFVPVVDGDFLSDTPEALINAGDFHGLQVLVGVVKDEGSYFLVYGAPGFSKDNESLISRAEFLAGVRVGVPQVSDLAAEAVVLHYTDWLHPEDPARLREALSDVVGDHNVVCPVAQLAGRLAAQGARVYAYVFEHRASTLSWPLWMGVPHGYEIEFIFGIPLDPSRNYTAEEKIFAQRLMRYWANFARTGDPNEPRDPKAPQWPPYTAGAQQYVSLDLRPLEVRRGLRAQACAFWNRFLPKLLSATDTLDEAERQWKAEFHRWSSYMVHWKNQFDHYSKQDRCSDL

SMILES | Activity [1] | inhibition [2] | IC50 (Liver carboxylesterase [3]) [µM] | inhibition (Acetylcholinesterase [4]) | IC50 [5] [µM] | IC50 [6] [µM] | IC50 (Acetylcholinesterase [7]) [µM] | IC50 (Cholinesterase) [µM] | IC50 (Liver carboxylesterase 1) [µM] | LD50 at 336 h [8] [mg/kg] | inhibition at 20 µM (Liver carboxylesterase [9]) [%]
CC(=O)/C(=N\Nc1ccc(C)cc1)C(=O)C(F)(F)F | 1.33 | 13.4% | 56.6 | 11% | 15.6 | – | – | – | – | – | –
CCOC(=O)/C(=N\Nc1ccccc1[N+](=O)[O-])C(=O)C(F)(F)F | 0.04 | – | 0.00495 | – | – | > 500 | 0.759 | 8.06 | 0.0241 | 300 | –
CCOC(=O)/C(=N\Nc1ccc(C)cc1)C(=O)C(F)(F)C(F)(F)C(F)(F)F | 0.3 | – | 0.102 | 23.6% | 62.3 | – | – | 42.1 | – | – | –
COC(=O)/C(=N\Nc1ccccc1)C(=O)C(F)(F)F | 0.78 | – | 0.0555 | – | 26.6 | – | 20.1 | 14.5 | 0.0115 | – | –
Cc1ccc(N/N=C(\C(=O)c2ccccc2)C(=O)C(F)(F)F)cc1 | 1.7 | 19.4% | 5.54 | 9.1% | 12.8 | – | – | – | – | – | –
CCOC(=O)/C(=N\Nc1ccc(OC)cc1)C(=O)C(F)(F)F | 1 | 24.3% | 0.0131 | – | 19.3 | – | 4.62 | – | 0.00429 | – | –
Oc1ccccc1O [CATECHOL] | 1.2 | – | – | – | 16.4 | – | – | – | – | – | –
CCOC(=O)/C(=N\Nc1ccc(F)cc1)C(=O)C(F)(F)F | 0.6 | – | 0.00716 | – | 35.3 | > 500 | 2.67 | 11.3 | 0.0223 | – | –
O=C1O[C@H]([C@@H](O)CO)C(O)=C1O [ASCORBIC ACID] | 0.98 | – | – | – | 21.6 | – | – | – | – | – | –
CCOC(=O)/C(=N\Nc1ccc(C)cc1)C(=O)C(F)(F)C(F)(F)C(F)(F)C(F)(F)F | 0.26 | 4% | 0.0893 | 17.2% | 66.6 | – | – | – | – | – | –
CCOC(=O)/C(=N\Nc1ccc(C(=O)OCC)cc1)C(=O)C(F)(F)F | 0.1 | – | 0.0471 | – | 193 | – | 3.79 | 19.6 | – | – | –
CCOC(=O)/C(=N\Nc1ccc(C)cc1)C(=O)C(F)(F)C(F)(F)F | 0.36 | – | 0.164 | 11.5% | 55.2 | – | – | 31.1 | 0.0474 | – | –
Cc1c(C)c2c(c(C)c1O)CCC(C)(C(=O)O)O2 (stereo not given) [TROLOX] | 1 | – | – | – | 20.4 | – | – | – | – | – | –
COC(=O)/C(=N\Nc1ccc(C)cc1)C(=O)C(F)F | 0.38 | 2.3% | 1.57 | 5.8% | 52.6 | > 500 | – | – | – | – | –
COC(=O)/C(=N\Nc1ccc(OC)cc1)C(=O)C(F)(F)F | 0.97 | – | 0.0467 | – | 22.5 | – | 30.3 | 49.6 | 0.0213 | – | –
CCOC(=O)/C(=N\Nc1ccccc1C(=O)OCC)C(=O)C(F)(F)F | 0.04 | – | 0.0416 | – | – | – | 0.481 | 0.122 | – | – | –
CCOC(=O)/C(=N\Nc1ccc(C)cc1)C(=O)C(F)F | 0.37 | 12.4% | 3.23 | 18.2% | 53.3 | – | – | – | – | – | –
CCOC(=O)/C(=N\Nc1cccc(C)c1)C(=O)C(F)(F)F | 0.85 | – | 0.00727 | – | 25.4 | > 500 | 30.4 | 38.1 | 0.00517 | 300 | –
CCOC(=O)/C(=N\Nc1ccc(C)cc1)C(C)=O | 0.38 | inactive | – | 6.8% | 52.4 | – | – | – | – | – | 12.1
COC(=O)/C(=N\Nc1ccc(OC)cc1)C(=O)C(F)(F)C(F)(F)C(F)(F)F | 0.4 | 21.2% | 0.103 | 7.1% | 50.3 | – | – | – | 0.111 | – | –
CCOC(=O)/C(=N\Nc1ccc(Br)cc1)C(=O)C(F)(F)F | 0.53 | – | 0.00514 | – | 36.3 | > 500 | 1.36 | 2.02 | 0.0153 | 300 | –
COC(=O)/C(=N\Nc1ccccc1[N+](=O)[O-])C(=O)C(F)(F)F | 0.03 | – | 0.00765 | – | – | > 500 | 20.9 | 45.1 | 0.102 | 300 | –
O=[N+]([O-])c1ccc(OP(=O)(O)Oc2ccc([N+](=O)[O-])cc2)cc1 | – | inactive | – | inactive | – | – | – | – | – | – | –

— ChEMBL document CHEMBL4819068, “Novel potent bifunctional carboxylesterase inhibitors based on a polyfluoroalkyl-2-imino-1,3-dione scaffold” (Eur J Med Chem, 2021)
